Source: ChEMBL document CHEMBL5370575, “Probing the Cytotoxic Signaling Induced by Eupenifeldin in Ovarian Cancer Models” (J Nat Prod, 2023)
Active and inactive are the calls of the source. No cut-off for these calls is given here.

Tests used:
[1] = Cytotoxicity against human FT33 cells assessed as inhibition of cell growth for 72 hrs by CellTiter-Blue cell viability assay; format: toxicity, cell-based
Summary of the method: (§1)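 5000 cells seeded in triplicate, attached overnight, then exposed for 72 h to serial concentrations in DMSO vehicle (0.05%). Viability was read by fluorometric CellTiter-Blue. IC50 in nM comes from dose–response curves relative to DMSO control. Media: OVCAR3 in RPMI1640, OVCAR5/OVCAR8 in DMEM, hFT33 in DMEM-Ham's F12 50/50, all with 10% FBS. Data are mean ± SEM, three biological replicates.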

OVCAR-3 [2] = assay: Cytostatic activity against human OVCAR-3 cells assessed as […] in colony formation at 10 nM incubated for 8 hrs measured after 2 weeks by crystal violet staining based analysis; format: functional, cell-based; settings: time 344.0 hrs
Summary of the method: (§2)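 Seeded at 200 cells per dish, attached overnight, exposed 8 h to 10 nM (DMSO vehicle 0.1%), then grown 15 days in untreated growth medium. Colonies fixed with 4% paraformaldehyde, stained with 0.05% crystal violet, counted and normalised to vehicle. Mean ± SEM, three biological replicates, one-way ANOVA with Dunnett's test.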

OVCAR-3 [3] = assay: Cytotoxicity against human OVCAR-3 cells assessed as inhibition of cell growth for 72 hrs by CellTiter-Blue cell viability assay; format: functional, cell-based; settings: OVCAR-3, 72 h; summary of the method: as §1
OVCAR-8 [4] = assay: Cytostatic activity against human OVCAR-8 cells assessed as […] in colony formation at 10 nM incubated for 8 hrs measured after 2 weeks by crystal violet staining based analysis; format: functional, cell-based; settings: time 344.0 hrs; summary of the method: as §2
OVCAR-5 [5] = assay: Cytostatic activity against human OVCAR-5 cells assessed as […] in colony formation at 10 nM incubated for 8 hrs measured after 2 weeks by crystal violet staining based analysis; format: functional, cell-based; settings: time 344.0 hrs; summary of the method: as §2
OVCAR-8 [6] = assay: Cytotoxicity against human OVCAR-8 cells assessed as inhibition of cell growth for 72 hrs by CellTiter-Blue cell viability assay; format: functional, cell-based; settings: OVCAR-8, 72 h; summary of the method: as §1
OVCAR-5 [7] = assay: Cytotoxicity against human OVCAR-5 cells assessed as inhibition of cell growth for 72 hrs by CellTiter-Blue cell viability assay; format: functional, cell-based; settings: OVCAR-5, 72 h; summary of the method: as §1
OVCAR-3 [8] = assay: Induction of ferroptosis in human OVCAR-3 cells at 0.001 to 10 uM in presence of ferrostatin-1 by CellTiterGlo assay; format: functional, cell-based; settings: dose 0.001-10 µM

SMILES | IC50 at 72 h [1] [nM] | Activity (OVCAR-3 [2]) | IC50 (OVCAR-3 [3]) [nM] | Activity (OVCAR-8 [4]) | Activity (OVCAR-5 [5]) | IC50 (OVCAR-8 [6]) [nM] | IC50 (OVCAR-5 [7]) [nM] | Activity (OVCAR-3 [8])
CC(=O)O[C@H]1C(=O)[C@@]2(C)[C@H]([C@H](OC(=O)c3ccccc3)[C@]3(O)C[C@H](OC(=O)[C@H](O)[C@@H](NC(=O)c4ccccc4)c4ccccc4)C(C)=C1C3(C)C)[C@]1(OC(C)=O)CO[C@@H]1C[C@@H]2O [PACLITAXEL] | 11 | Active | 2.6 | Active | Active | 6.5 | 3.6 | 
CC(C)Oc1ccc(C(=O)Cn2ccnc2)cc1-n1c(CN2CCN(C(=O)COc3ccc(Cl)cc3)CC2)nc2ccccc2c1=O |  |  |  |  |  |  |  | inactive
